Source: ChEMBL document CHEMBL1142338, “Design, synthesis, cytoselective toxicity, structure-activity relationships, and pharmacophore of thiazolidinone derivatives targeting drug-resistant lung cancer cells” (J Med Chem, 2008)
pIC50: −log10 of the molar value.

Key:
[1] = test system: NCI-H460; test: Anticancer activity against paclitaxel resistant variant human H460 cells; type: functional, cell-based
Summary of the method: (§1)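 H460 and the paclitaxel-resistant, P-gp-overexpressing H460taxR line were grown in RPMI 1640 with 10% heat-inactivated FCS, penicillin and streptomycin, at 37 C in 5% CO2. Cells were seeded in 96-well plates, dosed next day from DMSO stocks (DMSO <1%, matched DMSO control), and stained with sulforhodamine B at 72 h. IC50 came from four-parameter logistic fits; at least three experiments.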

[2] = Anticancer activity against human NHFB cells; type: ADME, cell-based
Summary of the method: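 Normal human fibroblasts (NHFB) were kept in DMEM with 10% heat-inactivated FCS, penicillin and streptomycin, at 37 C in 5% CO2. They were seeded in 96-well plates and treated next day, with DMSO below 1% and a matched DMSO control. Sulforhodamine B readout was at 72 h, with viability taken relative to control. IC50 came from four-parameter logistic fits; unreached values were recorded as >100 µM because of the solubility/DMSO limit.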

[3] = test system: NCI-H460; test: Anticancer activity against human H460 cells; type: functional, cell-based; summary of the method: as §1

Structure (SMILES)	pIC50 [1]	pIC50 [2]	pIC50 [3]
Cc1ccc(N=C2NC(=O)/C(=C\c3ccc(N(C)C)cc3)S2)cc1	6.09	< 4.00	6.03
CN(C)c1ccc(/C=C2/SC(=Nc3ccc(O)cc3)NC2=O)cc1	5.97	< 4.00	5.88
Cc1ccccc1/N=C1\NC(=O)/C(=C\c2ccc(N(C)C)cc2)S1	6.27	< 4.00	6.19
CN(C)c1ccc(/C=C2/SC(=Nc3ccccc3Cl)NC2=O)cc1	6.06	< 4.00	6.14
CN(C)c1ccc(/C=C2/SC(=Nc3ccccc3)NC2=O)cc1	6.68	< 4.00	6.30
COc1ccc(N=C2NC(=O)/C(=C\c3ccc(N(C)C)cc3)S2)cc1	5.80	< 4.00	5.60
CN(C)c1ccc(/C=C2/S/C(=N/c3ccc(Cl)cc3)NC2=O)cc1	5.53	< 4.00	5.54
CC(=O)Nc1ccc(/C=C2/S/C(=N/c3cccc(Cl)c3)NC2=O)cc1	5.90	< 4.00	5.92
COc1ccc(/C=C2/S/C(=N/c3ccccc3C)NC2=O)cc1	5.77	3.71	5.75
O=C1N/C(=N\c2ccc(Cl)cc2)S/C1=C/c1ccccc1O	5.93	< 4.00	5.73
